Test results as given in ChEMBL document CHEMBL3352599, “Radiosynthesis and biological evaluation of a novel enoyl-ACP reductase inhibitor for Staphylococcus aureus” (Eur J Med Chem, 2014).
≈ marks a conversion by molar mass, not a printed value.

What was measured:
Staphylococcus aureus [1] = assay: Antibacterial activity against methicillin-resistant Staphylococcus aureus BAA1762 infected in Swiss Webster thigh infection model assessed as remaining bacterial burden at 100 mg/kg, sc administered 1 hr post challenge (reference value: 9 log10 CFU); conditions: route subcutaneous
[2] = Ratio of AUC for Swiss Webster mouse at 10 mg/kg, iv to MIC for methicillin-resistant Staphylococcus aureus BAA1762
In short: (§1)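 Healthy Swiss Webster mice were given a single dose, iv at 10 mg/kg or sc at 40 mg/kg. Blood was taken at 5, 15 and 30 min and 1, 2, 4, 7 and 24 h (n = 3), with EDTA as anticoagulant. Plasma was protein-precipitated with acetonitrile and analysed by LC-MS/MS. AUC0-∞ (h*μg/mL) came from noncompartmental analysis and was divided by MIC (μg/mL).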

[3] = AUC (0 to infinity) in Swiss Webster mouse at 10 mg/kg, iv by LC/MS/MS analysis; format: ADME, organism-based; parameters: time infinity, dose 10 mg/kg, route intravenous; conditions: plasma
In short: (§2)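 Healthy Swiss Webster mice received a single dose, either 10 mg/kg iv or 40 mg/kg sc. Blood was drawn at 5, 15 and 30 min and 1, 2, 4, 7 and 24 h (n = 3). Each mouse gave two consecutive samples, retro-orbital then cardiac puncture, into EDTA. Plasma was deproteinized with acetonitrile and analysed by LC-MS/MS. Parameters came from noncompartmental analysis. sc bioavailability was calculated after dose normalization.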

Staphylococcus aureus [4] = assay: Antibacterial activity against Staphylococcus aureus; format: functional
Staphylococcus aureus [5] = assay: Antibacterial activity against methicillin-resistant Staphylococcus aureus BAA1762 infected in Swiss Webster systemic infection model assessed as survival rate at 100 mg/kg, sc administered 1 hr post infection on day 0, day 1 and 2 with 24 hrs dosing interval and measured for additional 4 days (reference value: 0%); format: functional; conditions: route subcutaneous
In short: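 Mice made neutropenic with ip cyclophosphamide (150 mg/kg day −4, 100 mg/kg day −1). MRSA grown in Mueller Hinton broth at 37 °C to mid-log, washed and diluted in BHI, then given ip at 2×10^7 cells. Compound in ethanol/PEG-400/saline (40/20/40) given sc once daily for 3 days. Vehicle-treated infected controls. Survival checked twice daily for 7 days.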

[6] = Half life in Swiss Webster mouse at 10 mg/kg, iv by LC/MS/MS analysis; format: ADME, organism-based; parameters: dose 10 mg/kg, route intravenous; conditions: in vivo
In short: as §2

[7] = Half life in Swiss Webster mouse at 40 mg/kg, sc by LC/MS/MS analysis; format: ADME, organism-based; parameters: dose 40 mg/kg, route subcutaneous; conditions: in vivo
In short: as §2

[8] = Mean residence time in Swiss Webster mouse at 10 mg/kg, iv by LC/MS/MS analysis; format: ADME, organism-based; parameters: dose 10 mg/kg, route intravenous; conditions: in vivo
In short: as §2

[9] = Clearance at steady state in Swiss Webster mouse at 10 mg/kg, iv by LC/MS/MS analysis; format: ADME, organism-based; parameters: dose 10 mg/kg, route intravenous; conditions: in vivo
In short: as §2

[10] = Ratio of AUC for Swiss Webster mouse at 40 mg/kg, sc to MIC for methicillin-resistant Staphylococcus aureus BAA1762; conditions: route subcutaneous
In short: as §1

Mus musculus [11] = assay: Volume of distribution at steady state in Swiss Webster mouse at 10 mg/kg, iv by LC/MS/MS analysis; format: ADME, organism-based; parameters: dose 10 mg/kg, route intravenous; conditions: in vivo
In short: as §2

[12] = AUC (0 to infinity) in Swiss Webster mouse at 40 mg/kg, sc by LC/MS/MS analysis; format: ADME, organism-based; parameters: time infinity, dose 40 mg/kg, route subcutaneous; conditions: plasma
In short: as §2

[13] = Cmax in Swiss Webster mouse at 10 mg/kg, iv by LC/MS/MS analysis; format: ADME, organism-based; parameters: dose 10 mg/kg, route intravenous; conditions: in vivo
In short: as §2

[14] = Mean residence time in Swiss Webster mouse at 40 mg/kg, sc by LC/MS/MS analysis; format: ADME, organism-based; parameters: dose 40 mg/kg, route subcutaneous; conditions: in vivo
In short: as §2

Mus musculus [15] = assay: Apparent volume of distribution in Swiss Webster mouse at 10 mg/kg, iv by LC/MS/MS analysis; format: ADME, organism-based; parameters: dose 10 mg/kg, route intravenous; conditions: in vivo
In short: as §2

[16] = Tmax in Swiss Webster mouse at 10 mg/kg, iv by LC/MS/MS analysis; format: ADME, organism-based; parameters: dose 10 mg/kg, route intravenous; conditions: in vivo
In short: as §2

Staphylococcus aureus [17] = assay: Antibacterial activity against methicillin-resistant Staphylococcus aureus BAA1762 infected in Swiss Webster thigh infection model assessed as remaining bacterial burden at 40 mg/kg, sc administered 1 hr post challenge (reference value: 9 log10 CFU); conditions: route subcutaneous
[18] = Cmax in Swiss Webster mouse at 40 mg/kg, sc by LC/MS/MS analysis; format: ADME, organism-based; parameters: dose 40 mg/kg, route subcutaneous; conditions: in vivo
In short: as §2

[19] = Bioavailability in Swiss Webster mouse at 40 mg/kg, sc by LC/MS/MS analysis; format: ADME, organism-based; conditions: in vivo
In short: as §2

CCCCCCc1ccc(Oc2ccccc2C#N)c(O)c1
log10 CFU (Staphylococcus aureus [1]): 6 | RatioAUC/MIC [2]: 1.28 | AUC(0-inf) [3]: 640 ng·h/mL | MIC (Staphylococcus aureus [4]): 0.5 µg/mL (≈ 1.69 µM) | survival at 100 mg/kg (Staphylococcus aureus [5]): 50% | half-life [6]: 1.01 h | half-life [7]: 6.17 h | MRT [8]: 0.65 h | clearance [9]: 7.31 mL/min | RatioAUC/MIC [10]: 3.54 | Vdss (Mus musculus [11]): 475.6 mL | AUC(0-inf) [12]: 1770 ng·h/mL | Cmax [13]: 840 ng/mL | MRT [14]: 6.47 h | Vz (Mus musculus [15]): 704.1 mL | Tmax [16]: 4.8 min | log10 CFU (Staphylococcus aureus [17]): 7 | Cmax [18]: 280 ng/mL | bioavailability [19]: 69%
